23 compounds from ChEMBL document CHEMBL3877288, “Identification and biochemical characterization of DC07090 as a novel potent small molecule inhibitor against human enterovirus 71 3C protease by structure-based virtual screening” (Eur J Med Chem, 2016) can be followed below.

The test system of series [1] is Enterovirus A71. Put plainly: Inhibition of recombinant N-terminal 6His-tagged EV71 3C protease expressed in Escherichia coli Rosetta using substrate Dabcyl-RTATVQGPSLDFE-Edans at 50 uM after 30 mins by fluorescence assay. The gist of the method:
(§1)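 Preincubated with compound in DMSO for 30 min at 30 °C. Ex 340/Em 500 nm; initial velocity over the first 600 s. Inhibition relative to DMSO control; mean of three experiments. IC50 from serial dilutions.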

Series [2] has as its system Enterovirus A71. Description: Antiviral activity against EV71 infected in human RD cells assessed as protection against virus infection after 72 hrs by MTS assay. It is filed as functional, cell-based. The following applies: Enterovirus A. A general note: Tetrazolium dyes change colour on reduction, which living cells bring about.
Series [3] is described as follows: Inhibition of recombinant N-terminal 6His-tagged EV71 3C protease expressed in Escherichia coli Rosetta using substrate Dabcyl-RTATVQGPSLDFE-Edans preincubated for 30 mins followed by substrate addition. The arrangement: species or system Enterovirus A71. The gist of the method:
as §1

The subject of series [4] is Enterovirus A71. Put plainly: Antiviral activity against EV71 infected in human RD cells assessed as reduction in viral plaque formation after 1 hr by crystal violet staining method. It is filed as functional, cell-based. Particulars: Enterovirus A.
In series [5] the test system is Coxsackievirus. Put plainly: Antiviral activity against Coxsackievirus A16 assessed as reduction in viral replication after 72 hrs by CellTiter-glo luminescent cell viability assay. It is filed as functional. The following applies: A16, 72 h. The gist of the method: (§2)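 RD cells seeded at 1 × 10^4/mL in DMEM with 10% FBS and antibiotics, grown 24 h at 37 °C, 5% CO2. Virus (EV71 50 TCID50; CVA16 100 TCID50) mixed with serial compound dilutions, added to cells and held 72 h at 37 °C. Protection read by CellTiter-Glo luminescence. EC50 is the concentration cutting virus-induced cell death by 50% versus virus control. Triplicate, run at least twice.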

For series [6], the system named is Enterovirus A71. Put plainly: Antiviral activity against EV71 infected in human RD cells assessed as protection against virus-induced cytopathic effect after 48 hrs by MTS assay. It is filed as functional, cell-based. Particulars: Enterovirus A.
Series [7] in a line: Binding affinity to EV71 3C protease A144S mutant after 1 hr by intrinsic fluorescence quenching assay. Set-up: species or system Enterovirus A71.
Series [8] is described as follows: Inhibition of EV71 3C protease A144S mutant using substrate Dabcyl-RTATVQGPSLDFE-Edans preincubated for 30 mins followed by substrate addition by fluorescence assay. Set-up: species or system Enterovirus A71.
The subject of series [9] is Enterovirus A71. Description: Antiviral activity against EV71 assessed as reduction in viral replication after 72 hrs by CellTiter-glo luminescent cell viability assay. It is filed as functional. Particulars: Enterovirus A. The gist of the method:
as §2
(In general: In ATP-based viability assays light output follows the ATP content of the culture.)

Series [10] in a line: Binding affinity to EV71 3C protease F25A mutant after 1 hr by intrinsic fluorescence quenching assay. The arrangement: species or system Enterovirus A71.
The nature of series [11]: Binding affinity to EV71 3C protease F25W mutant after 1 hr by intrinsic fluorescence quenching assay. The arrangement: species or system Enterovirus A71.
Series [12] is described as follows: Inhibition of EV71 3C protease F25W mutant using substrate Dabcyl-RTATVQGPSLDFE-Edans at 0.1 to 10 uM preincubated for 30 mins followed by substrate addition by fluorescence assay. The arrangement: species or system Enterovirus A71.
Series [13] is described as follows: Cytotoxicity against human RD cells after 48 hrs by CellTiter-glo luminescent cell viability assay. It is filed as toxicity, cell-based. The gist of the method:
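RD cells plated at 1 × 10^3 per well in DMEM with 10% FBS and antibiotics, cultured overnight at 37 °C, 5% CO2. Compound added at 0–200 µM (final) for 48 h at 37 °C. CellTiter-Glo luminescence read. Inhibition = 1 − RLU(treated)/RLU(cell control) × 100%. CC50 obtained by regression analysis.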

Series [14] can be described thus: Competitive inhibition of recombinant N-terminal 6His-tagged EV71 3C protease expressed in Escherichia coli Rosetta using substrate Dabcyl-RTATVQGPSLDFE-Edans by Dixon plot. Set-up: species or system Enterovirus A71. The procedure, abridged:
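Same fluorogenic 3Cpro activity assay (8 µM enzyme, 30 min preincubation at 30 °C, Ex 340/Em 500 nm, initial rates) run at inhibitor 0–20 µM and substrate 40–150 µM. Mechanism assigned from Lineweaver–Burk plots; Ki obtained from Dixon plots.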

Series [15] is described as follows: Binding affinity to recombinant N-terminal 6His-tagged EV71 3C protease expressed in Escherichia coli Rosetta by surface plasmon resonance assay. The arrangement: species or system Enterovirus A71. The gist of the method:
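Compound concentrations in HBS-EP were injected at 30 µL/min for 60 s, with 120 s dissociation, on a Biacore 3000. Kd fitted with a 1:1 Langmuir model.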
A general note: SPR reads the build-up and loss of mass on a sensor chip optically.

Series [16] concerns Enterovirus A71. Description: Ratio of IC50 for recombinant N-terminal 6His-tagged EV71 3C protease to IC50 for EV71 3C protease A144S mutant.
Series [17] deals with Enterovirus A71. Put plainly: Inhibition of EV71 3C protease F25A mutant using substrate Dabcyl-RTATVQGPSLDFE-Edans at 0.1 to 10 uM preincubated for 30 mins followed by substrate addition by fluorescence assay.
The subject of series [18] is Enterovirus A71. Put plainly: (§3) Binding affinity to recombinant N-terminal 6His-tagged EV71 3C protease expressed in Escherichia coli Rosetta after 1 hr by intrinsic fluorescence quenching assay. The gist of the method: (§4)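 Compound dilutions were mixed with 2 µM 3Cpro (wild type or mutants) for 1 h on ice, then held 5 min in the dark in a 1 cm quartz cell. Trp emission spectra recorded from 300 to 400 nm at 25 °C, with maximum at 340 nm. Kd derived from dose-dependent quenching.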

Series [19] can be described thus: as §3. The arrangement: species or system Enterovirus A71. The procedure, abridged:
as §4

In series [20] the test system is Enterovirus A71. Description: Ratio of IC50 for recombinant N-terminal 6His-tagged EV71 3C protease to IC50 for EV71 3C protease F25W mutant.
The nature of series [21]: Cytotoxicity against African green monkey Vero cells after 48 hrs by MTT assay. It is filed as toxicity, cell-based. Particulars: chlorocebus sabaeus.
Series [22] relates to Enterovirus A71. Description: Antiviral activity against EV71 infected in African green monkey Vero cells after 48 hrs by plaque assay. It is filed as functional, cell-based. The following applies: Enterovirus A.

Active and inactive are the calls of the source. No cut-off for these calls is given here.

With `Cc1ccc2oc(-c3ccc(NCc4ccccn4)c(F)c3)nc2n1`, the inhibition (usually the drop in the measured response relative to a control, in per cent) in [1] was found to be 6.72%.
For the compound `Cc1ccc2oc(-c3ccc(NCc4ccccn4)c(Cl)c3)nc2n1`, the inhibition in series [1] amounted to 6.96%.
For the compound `COc1cc(-c2cc(=O)c3c(O)cc(OP(=O)(OC(C)C)OC(C)C)cc3o2)cc(OC)c1O`, in series [2], the EC50 (usually the concentration giving half of the maximal effect) was determined as 9.06 µM.
As for `Cc1cccc(CNc2ccc(Cc3nc4ncccc4o3)cc2)n1`, the inhibition in series [1] is 60%. Besides, the IC50 (in general, the concentration at which inhibition is half-maximal) in series [3] is 31.6 µM.
The like results for `c1ccc(CNc2ccc(Cc3nc4ncccc4o3)cc2)nc1` were, in that order, 73.7% and 48 µM.
For the compound `Cc1cccc(CNc2ccc(-c3nc4ncccc4o3)cc2F)n1`, in series [1], the inhibition came to 19.2%.
As for `Cc1cccc(CNc2ccc(-c3nc4ncccc4o3)cc2Cl)n1`, in [1], the inhibition was 34.7%.
For `C[C@@H]1O[C@@H](OC[C@H]2O[C@@H](Oc3c(-c4ccc(O)c(O)c4)oc4cc(O)cc(O)c4c3=O)[C@H](O)[C@@H](O)[C@@H]2O)[C@H](O)[C@H](O)[C@H]1O` [RUTIN], the EC50 in series [4] is 110 µM.
For `Cc1cccc(CNc2ccc(-c3nc4nc(C)ccc4o3)cc2F)n1`, the inhibition in [1] is less than 5%.
`Cc1cccc(CNc2ccc(-c3nc4ncccc4o3)cc2)n1`: the inhibition in series [1] came out at 68.1%. Also, in [3], the IC50 stood at 40.1 µM.
`Cc1cccc(CNc2ccc(-c3nc4nc(C)ccc4o3)cc2Cl)n1`: the inhibition in series [1] turned out to be 18.6%.
For the compound `CCOC(=O)/C=C/[C@H](C[C@@H]1CCNC1=O)NC(=O)[C@@H](CC(=O)[C@@H](NC(=O)c1cc(C)on1)C(C)C)Cc1ccc(F)cc1` [RUPINTRIVIR], the inhibition in series [1] worked out at 104%. The IC50 in series [3] came to 2.62 µM. For the same compound, in [5], the EC50 turned out to be 0.00565 µM.
Regarding `Fc1cc(-c2nc3ncccc3o2)ccc1NCc1ccccn1`, in series [1], the inhibition was less than 5%.
As to `Clc1cc(-c2nc3ncccc3o2)ccc1NCc1ccccn1`, the inhibition in series [1] came out at 6.65%.
Turning to `O=c1c(O)c(-c2ccc(O)c(O)c2)oc2cc(O)ccc12` [FISETIN], the EC50 in [4] came out at 84.5 µM.
As for `Cc1ccc2oc(-c3ccc(NCc4ccccn4)cc3)nc2n1`, the inhibition in series [1] was 19.2%.
`O=c1cc(-c2ccc(O)c(O)c2)oc2cc(O[C@@H]3O[C@H](CO)[C@@H](O)[C@H](O)[C@H]3O)cc(O)c12` [GALUTEOLIN]: the EC50 in [6] was 430 µM.
On to `Cc1ccc2oc(Cc3ccc(NCc4ccccn4)cc3)nc2n1`, for which the inhibition in series [1] stood at 11.9%.
`c1ccc(CNc2ccc(-c3nc4ncccc4o3)cc2)nc1`: the inhibition in [1] came out at 80.2%. Besides, the Kd (as a rule, the concentration at which binding is half-saturated) in series [7] stood at 6.37 µM; in series [10], 25 µM; in series [11] it was 12.1 µM; in series [15], 16.5 µM; in series [19] it was 13.4 µM. The IC50 in series [8] was determined as 9.73 µM; in series [3] it was 21.7 µM; in series [12], 2.28 µM. The EC50 in series [9] was found to be 22.1 µM; in series [5] it was 27.8 µM. Besides, the CC50 (as a rule, the concentration that lowers cell viability or growth by half) at 48 h in [13] was greater than 200 µM. For the same compound, the Ki (in general, the equilibrium dissociation constant of an inhibitor or competing ligand from its target) in series [14] is 23.3 µM. Also, the Ratio IC50 in [16] turned out to be 2.2; in series [20], 9.5. Further, in [17], the inhibition entry is “Active”. The Activity result in series [18] is “Dose-dependent effect”.
Take `C#C[C@@]1(O)[C@H](O)[C@@H](CO)O[C@H]1n1ccc2c(N)ncnc21`: the concentration for a half-maximal effect (EC50) in [9] turned out to be 0.17 µM; in series [22], 0.67 µM. In addition, half-maximal cytotoxicity in series [21] (CC50 at 48 h) was put at 120 µM.
In the case of `Cc1cccc(CNc2ccc(Cc3nc4nc(C)ccc4o3)cc2)n1`, the inhibition in [1] came to 7.42%.
As to `O=c1cc(-c2ccccc2)oc2cc(O)cc(O)c12` [CHRYSIN], the EC50 in series [2] worked out at 15.9 µM.
In the case of `Cc1cccc(CNc2ccc(-c3nc4nc(C)ccc4o3)cc2)n1`, in series [1], the inhibition is less than 5%.
